Assay outcomes (PubChem)
CHOP inhibitor: CHOP inhibition in unfolded protein response. CHO-K1 CHOP-promoter luciferase, tunicamycin-induced, 15-18 h. inhibition, % at 10 µM. actives 3.8% (n = 220,000). AID 2732;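 active = compounds that reduced the stress-induced luciferase reporter signal by more than about 70% of percent inhibition, limit read from the data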;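 note: 0% = tunicamycin plus vehicle and 100% = wells without tunicamycin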
CHOP UPR activ: apoptotic UPR (CHOP) activation; CHO-CHOP luciferase reporter, luminescence; percent of tunicamycin response over DMSO baseline; activation, % at 10 µM; actives 0.34% (n = 330,000);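 active = at 10 µM dose, activation of 40% or more, normalized to positive control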;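 note: 100% = tunicamycin at 10 µg/mL and 0% = DMSO alone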
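Assay system: CHO-CHOP cells, stable luciferase reporter of PERK-eIF2a-CHOP signalling / Buffer or medium: F12 plus 10% serum / Compound dosing: one dose, 10 µM in 0.5% DMSO / Times: 6 h compound treatment, 37 °C / Technique: luciferase luminescence / Read-out: % reporter activation, DMSO baseline versus tunicamycin full activation / Benchmarks: tunicamycin and DMSO controls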
XBP1 UPR activ: adaptive UPR (XBP1) activation; actives 0.33% (n = 330,000); CHO-XBP1 luciferase reporter, IRE1-XBP1 UPR activation, luminescence; percent of tunicamycin response, DMSO as zero; activation, % at 20 µM; AID 463104;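 active = versus positive control, 20 µM dose yields 30% or more activation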;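 note: 100% = tunicamycin at 10 µg/mL and 0% = DMSO only wells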
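Signal: luciferase luminescence; Assay system: CHO-XBP1 luciferase reporter cells; Amount: one thousand reporter cells per well; Dosing: 20 µM single concentration, DMSO 1%; Benchmarks: high control tunicamycin 10 µg/mL final, low control DMSO vehicle only; Schedule: 6 h compound exposure at 37 °C, 5% CO2; Evaluation: percent activation relative to tunicamycin reference.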
FXN GAA850 act: frataxin GAA850 promoter activation. activation, % at 6 µM. actives 0.56% (n = 360,000). HEK293 lucGAA850 FXN promoter luciferase reporter, 24 h; percent of 10 µM SAHA response;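 active = activation above the average of all compounds screened plus 3 SD, cutoff fixed separately per campaign, cut at about 7.5% in these data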;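 note: 0% = DMSO wells and 100% = 10 µM SAHA wells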
GAA30 counter: activates GAA30 frataxin promoter, counter-screen for GAA850 activators | shares compounds with FXN GAA850 act | HEK293 lucGAA30 FXN promoter luciferase, 24 h; DMSO = 0%, 5 µM ipriflavone = 100% | activation, % at 6 µM | actives 66% (n = 1,900) | AID 588350;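 active = mean activation above the mean of solvent-only control wells plus 3 SD, cut at about 22% in these data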;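 note: counterscreen of GAA850 promoter hits where activity marks nonselective or luminescence artifacts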
FXN GAA850 conf: GAA850 FXN promoter activation confirmation; HEK293 lucGAA850 FXN promoter luciferase reporter, 24 h; 100% = activation by SAHA; AID 588351; actives 86% (n = 1,900); shares compounds with FXN GAA850 act; activation, % at 6 µM;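 active = mean activation above a set limit taken from the primary screen, cut at about 8% in these data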;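 note: 0% = DMSO wells and 100% = 10 µM SAHA wells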
* hit, by the source's call; . = not tested or not shown. The full list was thinned out, with hits kept by preference.

SMILES	CHOP inhibitor	CHOP UPR activ	XBP1 UPR activ	FXN GAA850 act	GAA30 counter	FXN GAA850 conf
C=C(C)CSc1nncn1/N=C/c1ccc(OC)cc1	-1	5	5	11*	102*	34*
O=C(C1COc2ccccc2O1)N1CCc2ccccc21 (configuration not stated)	57	5	4	8.0*	73*	32*
CCC(=O)N(C)C[C@H]1Oc2cc(-c3cccnc3)ccc2S(=O)(=O)N([C@H](C)CO)C[C@H]1C	.	.	.	0	.	.
O=C(Nc1ccc(F)c(Cl)c1)c1cc(C2CCCN(S(=O)(=O)c3cccc4cccnc34)C2)on1 (configuration not stated)	.	.	.	1	.	.
O=S(=O)(c1ccc(-c2csc(Nc3ccc(Br)cc3)n2)cc1)N1CCCC1	40	13	1	0	.	.
NC(Cc1ccc(C(F)(F)F)cc1)c1csc(NC(=O)Nc2ccccc2Cc2ccccc2)n1 (configuration not stated)	.	.	.	15*	20	15*
COc1ccccc1-c1ccc2c(c1)C(C)(Cc1cccc(F)c1)C(=O)N2 (configuration not stated)	.	.	.	11*	17	12*
COc1cccc(Nc2nc(C(N)CCc3ccccc3)cs2)n1 (configuration not stated)	.	.	.	8.3*	-4	7.7*
O=S1(=O)CCN(c2ccccc2CC(c2c[nH]c3ccccc23)c2c[nH]c3ccccc23)CC1	.	.	.	16*	42*	21*
COc1cc(/C=N/O)ccc1OCc1ccccc1Cl	37	4	9	12*	122*	38*
Cc1cc2nc(/C=C/c3nc4cc(C)c(C)cc4[nH]3)[nH]c2cc1C	10	.	.	1	.	.
Brc1ccc2oc(-c3ccn[nH]3)cc2c1	0	5	6	7.8*	116*	38*
CCNc1ccc(N=Nc2c(C)n(C)n(-c3ccccc3)c2=O)cc1	50	2	1	8.4*	29*	13*
Cc1cccc(Nc2nc(-c3sc(C)nc3C)cs2)c1	.	6	1	8.5*	97*	32*
CC(=O)O[C@@H]1[C@@H](O)[C@@H](O)[C@H](Oc2c(-c3ccc(O)cc3)oc3c(CC=C(C)C)c(O)cc(O)c3c2=O)O[C@H]1C	.	-1	-3	.	.	.
CNC[C@@H]1OCc2ccccc2-c2c(n(C)c3ccccc23)C(=O)N([C@H](C)CO)C[C@H]1C	.	.	.	0	.	.
Cc1ccc(NC(=O)CSCC(=O)Nc2ccccc2N2CCCCC2)cc1	.	-1	2	12*	13	13*
CC1C(c2ccccc2)OCCN1C(=S)Nc1ccc(S(=O)(=O)N2CCCCC2)cc1 (configuration not stated)	.	.	.	-1	.	.
Cc1cc2c(cc1C)N(CC(=O)N1CCCC1)C(=O)CC(c1ccccc1)=N2	5	4	2	7.8*	78*	22*
CCCCn1c(=O)[nH]c(=O)c2c1nc(-c1ccc(-c3ccccc3)cc1)n2C	.	6	22	2	.	.
COC(=O)c1c(-c2ccc(C)cc2)csc1NC(=O)Cc1ccc(OC)c(OC)c1	55	.	.	0	.	.
COc1ccc(OC(F)(F)F)cc1CC1(C)C(=O)Nc2ccc(S(=O)(=O)NC3CCCCC3)cc21 (configuration not stated)	.	.	.	17*	15	14*
C[C@H]1CN([C@@H](C)CO)C(=O)CCCn2nncc2CO[C@H]1CN(C)S(=O)(=O)c1ccc2ccccc2c1	.	.	.	0	.	.
COc1cccc(C(O)c2nc(-c3cccc(C(F)(F)F)c3)cs2)c1 (configuration not stated)	.	.	.	1	.	.
O=C(COC(=O)Cn1cnc2ccccc21)Nc1ccc2c(c1)C(=O)c1ccccc1C2=O	-5	3	2	8.7*	108*	46*
O=C(Oc1c(-c2ccccc2)oc2ccccc2c1=O)c1ccccc1	47	-1	1	13*	45*	19*
c1ccc(-c2cc3ccccc3[nH]2)cc1	.	4	0	1	.	.
COc1ccc(C(=O)CC(C(=O)O)c2ccc3c(c2)OCO3)cc1OC (configuration not stated)	.	.	.	0	.	.
